In ChEMBL document CHEMBL4513216, “Probing the Open Global Health Chemical Diversity Library for Multistage-Active Starting Points for Next-Generation Antimalarials” (ACS Infect Dis, 2020):

Assay: Toxicity liver stage against HepG2, at 10uM
Type: cell-based
Design: test concentration 10 uM, cell line HepG2-A16-CD81EGFP
Settings: human, HepG2-A16-CD81EGFP cells; read-out: INHIBITION
Method in brief: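 Uninfected HepG2-A16-CD81EGFP cells, 3 × 10^3 per well, 1536-well, plated on prespotted compound at 10 μM final, parasite-free screening media added to match infected plates; puromycin 10 μM positive, DMSO 0.5% negative; run in parallel with 48 h PbLuc assay at 37 °C, 5% CO2; viability by CellTiter-Glo luminescence, normalized to controls.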

Row | SMILES | cytotoxicity at 10 µM [%]
1 | COc1cc(OC)cc(C2NC(=O)CN2Cc2ccc(Br)cc2)c1 (stereo not given) | -6.67
2 | CN(C)c1nc(N)nc(CN2CCC(c3nc4ccccc4o3)CC2)n1 | -6.9
3 | COc1ccccc1CN1C[C@@H](F)[C@@H](OCc2nc3ccccc3[nH]2)C1 | 9.55
4 | COc1cccc(Oc2nc(C)c(C(=O)O)s2)c1OC | 1.96
5 | N#Cc1nc(COc2ccc3c(c2)OCO3)oc1N1CCCC1 | -42.7
6 | Cc1ccc(S(=O)(=O)c2ncccc2CN2CCCCC2)cc1 | -47.6
7 | CSc1ccccc1C(=O)NCCC(O)c1ccco1 (stereo not given) | -9.95
8 | O=C(C1CCCO1)N1CCCn2c(nnc2Cn2cccn2)C1 (stereo not given) | 16.6
9 | CCC(=O)N1CCc2nc(N3CCOCC3)nc(N(C)C)c2CC1 | 28.9
10 | COCCCN1CC2(CCCCN2C(=O)COC)CC1=O (stereo not given) | 2.5
11 | CC(C)OC[C@H]1CCC[C@]12CN(S(=O)(=O)c1cccs1)CCO2 | -1.52
12 | Cn1cc(CN2CCc3ncnc(C4CCOC4)c3CC2)cn1 (stereo not given) | -7.46
13 | COCC(=O)N1CCN(C(=O)NC(C)C)CC2(CC(=O)N(C)C2)C1 (stereo not given) | 1.76
14 | CCC(CC)C(=O)N1CCc2nc(N3CCCC3)nc(C)c2CC1 | 1.79
15 | COc1ccc(CN2Cc3cnn(C)c3C(COCC3CC3)C2)cc1 (stereo not given) | 14.5
16 | CCOc1cccc2c1OCC(=O)N(c1ccc(N(C)C)cc1)C2 | 4.28
17 | CC(=O)Nc1ncc(-c2ccc(C)cc2)[nH]1 | -4.63
18 | CN1CCC(Cc2cnc3ccccc3c2)C1 (stereo not given) | 1.42
19 | COCCNC(=O)c1cc(S(=O)(=O)N2CCCCCC2)cs1 | -14.8
20 | CNc1ccc(CC2CCCN(C(=O)c3cccc(C)n3)C2)nn1 (stereo not given) | -12.3
21 | Cc1ncsc1C(=O)N1CCC(O)(CN2CCc3ccccc3C2)C1 (stereo not given) | -8.11
22 | CC(=O)N1CCCC1c1cc(N2CCN(CC3CC3)CC2)cc(C)n1 (stereo not given) | -2.14

Row | SMILES | cytotoxicity at 10 µM [%]
23 | CC(C)CSCCN1CCN(S(C)(=O)=O)CC1 | -3.66
24 | CCCOc1ccc(CN)c(OC(F)F)c1 | -41.7
25 | CC(C)(C)C(=O)NCC(=O)Nc1cccnc1 | -4.96
26 | Cc1[nH]nc2ncc(C(=O)N3CCN(C(C)(C)C)CC3)cc12 | -4.36
27 | COc1cccc(C(=O)NS(=O)(=O)c2cc(Cl)sc2Cl)c1OC(F)F | -0.268
28 | CC(=O)Nc1ccc(CNCC(O)c2ccc(Cl)cc2)cc1 (stereo not given) | -8.74
29 | CCN(CC)S(=O)(=O)c1ccc(CNC(=O)N2CCC(C#N)CC2)cc1 | 20
30 | N#Cc1cccnc1Nc1ccc(N2CCC(C(N)=O)CC2)cc1 | -40.1
31 | CN1N=C(C(=O)NCCc2ccc(OC3CCCC3)cc2)CCC1=O | -1.52
32 | Cc1cc(CNC(=O)NCCCC(=O)N2CCc3ccccc32)no1 | 5.02
33 | OC1(CNCc2ccc(F)c(C(F)(F)F)c2)CCSCC1 | 5.1
34 | COCCOc1ncccc1C(=O)N(C)c1nccs1 | -44.1
35 | COc1ncccc1NC(=O)N1CCOCC1C (stereo not given) | -4.86
36 | Cc1nc(CNC(C)c2ccc(S(=O)(=O)N(C)C)cc2)no1 (stereo not given) | -4.32
37 | O=C(O)c1cc(S(=O)(=O)Nc2cccc3c2OCCO3)ccc1F | 12.3
38 | Cc1nc(C(=O)N(CC2CCCO2)c2ccncc2)cs1 (stereo not given) | -7.3
39 | COc1cc(CN(C)C(=O)NCc2cccc3c2OCO3)ccc1SC | -6.08
40 | CCOc1ncccc1CNC(=O)N1CCCC1c1cccs1 (stereo not given) | 4.93
41 | CC(C)(C)c1noc(CCC(=O)N2CCN(Cc3ccc(Cl)s3)CC2)n1 | 3.36
42 | Cc1c(C(=O)NCC(C)C)nnn1-c1cccc2c1CCN(CCO)C2 | 8.09
43 | O=C(c1cccnc1O)N1CCC(COc2ccccc2)CC1 | 9.53
44 | CSC1(CNc2ncc(Br)cn2)CCOCC1 | -8.93

Row | SMILES | cytotoxicity at 10 µM [%]
45 | Cc1nc(C2CCCN2Cc2cc(Cl)c3c(c2)OCCO3)no1 (stereo not given) | 7.1
46 | CCCNC(=O)C1CCN(CC2(O)CCC(C)CC2)CC1 (stereo not given) | 4.55
47 | CCN(Cc1noc(C(C)C)n1)Cc1ccc(C#N)cc1F | -2.48
48 | CS(=O)(=O)Cc1noc(CN2CCN(c3ccccc3Cl)CC2)n1 | 5.09
49 | Cc1cccc2c1NC1(CCCC1)NC2=O | -48.5
50 | CC1CN(C)c2ccccc2CN1C(=O)c1ccncc1 (stereo not given) | -23.4
51 | CO[C@H]1CO[C@@]2(CCCN(C(=O)N3CCCC3)C2)C1 | -108
52 | O=C(c1cccs1)N1CCC2(CC1)CCN(S(=O)(=O)C1CC1)CC2 | -106
53 | CNCC(=O)Nc1cccc(-c2cnc(NCCS(C)(=O)=O)nc2)c1 | -1.31
54 | O=C(CC1CCCC1)N[C@H]1CN(Cc2c[nH]cn2)C[C@@H]1C1CC1 | -54.7
55 | CCCN(Cc1ccccn1)Cc1ccccc1OC | -43.3
56 | CNC(=O)[C@@H]1C[C@@H](N)CN1c1nc(N2CCCC2)nc(C)c1C | -7.82
57 | Cc1cc(C)c2nc(C)cc(C(=O)NCc3csc(N(C)C)n3)c2c1 | 13.5
58 | CCN1CCC(CNS(=O)(=O)N2CCc3ccccc3C2)C1 (stereo not given) | -15.4
59 | CC(C)c1ncc(CN2C[C@@H](CN3CCCC3)[C@@H](CO)C2)cn1 | -7.3
60 | COc1ccccc1-n1nc(-c2ccco2)n(CC(=O)NC(C)C)c1=O | 2.57
61 | O=C(NCCn1cccn1)Nc1cc(C(=O)N2CCOCC2)ccc1Cl | -46.6
62 | NC(=O)C1CCN(CC(=O)NCCn2cc(Cl)cn2)CC1 | -50
63 | O=C(c1cccnc1SC/C=C/c1ccccc1)N1CC[C@H](O)C1 | -9.66
64 | O=C(O)c1cc(-n2cc3c(n2)CCC3)cc(S(=O)(=O)N2CCOCC2)c1 | -7.95
65 | Cc1cccc(N2CCN(CCC(=O)NCc3cnc(C)cn3)CC2)c1 | -1.48
66 | CC(C)CN1C(=O)CC[C@H]2CN(C(=O)Cn3ccccc3=O)CC[C@H]21 | -7.37

Row | SMILES | cytotoxicity at 10 µM [%]
67 | CC(O)C(=O)N1CCN(c2ccccc2Cl)C(=O)C1 (stereo not given) | -1.59
68 | Cc1cnn(C(C)C2CC2)c1NC(=O)c1ccc(Cn2cnnn2)cc1 (stereo not given) | -2.06
69 | Clc1cccnc1N1CCC(C2CCN(Cc3cccnc3)CC2)C1 (stereo not given) | 2.92
70 | Cc1nc2c(c(N(C)C)n1)CCN(C(=O)CN1CCC(O)CC1)C2 | 3.6
71 | Cc1ccc2cc(CN(C)Cc3ccccn3)c(=O)[nH]c2c1 | 3.08
72 | CN1CCCC2(CCN(C(=O)Cc3cc4c(cc3Cl)OCCO4)C2)C1=O (stereo not given) | 10.1
73 | O=C(Cn1c(=O)n(Cc2ccco2)c2ncccc21)Nc1ccccn1 | 0.822
74 | Nc1nc2nc(C3CCCN(C(=O)c4cscn4)C3)ccc2s1 (stereo not given) | -1.44
75 | CC(C)c1nnc2n1CCN(C(=O)c1cc3cc(F)ccc3[nH]1)C2 | 3.98
76 | COc1ccc(OC2CCN(Cc3ccn(C)c(=O)c3)CC2)cc1 | -5.25
77 | CCc1csc(C2CCCN(C(=O)c3ncccn3)C2)n1 (stereo not given) | -1.92
78 | Cc1cnn(C2CN(CC(=O)NCCc3cccs3)C2)c1 | -3.92
79 | Cc1nc(C)n(CC2CN(Cc3cccc(OC(C)C)c3)CCO2)n1 (stereo not given) | -5.44
80 | CC(C)(C)c1ncc(C(=O)NCCNC(=O)Cc2ccccc2)s1 | -6.44
81 | COCCN1CCC(CNC(=O)C2(c3ccccc3)CCC2)C1 (stereo not given) | -5.36
82 | c1ccc2oc(CCCN3CCCC(Cn4cncn4)C3)nc2c1 (stereo not given) | -27.8
83 | COc1ccc(Cl)cc1NCC(=O)NCCNc1ncccn1 | -9.24
84 | CC(C(=O)N1CCC(Nc2cccnn2)CC1)n1cccn1 (stereo not given) | -9.17
85 | COc1ccc(NC(=O)C2CC(=O)N(C)C2)cn1 (stereo not given) | -16.5
86 | Cc1cc(C)n(CC2CCCN2CC(=O)N(C)Cc2ccc(C)o2)n1 (stereo not given) | -15.4
87 | Cc1cnn(CCC(=O)N2CCCC(c3cc(C)[nH]n3)C2)c1 (stereo not given) | -23.6
88 | Cn1cnnc1C1CCCN(C(=O)COCc2ccccc2)C1 (stereo not given) | -18.1

Row | SMILES | cytotoxicity at 10 µM [%]
89 | Fc1cccc(Oc2ccc(CNCC3CNc4ccnn4C3)cn2)c1 (stereo not given) | -7.16
90 | CSCC(=O)N1CCCC(n2ccnc2C(C)C)C1 (stereo not given) | -18.2
91 | Cc1ccc(N2CCCN(C(=O)C3(C#N)CCCCC3)CC2)nn1 | -7.7
92 | c1ccc(Cn2cccn2)c(CNCC2CNc3ccnn3C2)c1 (stereo not given) | -10.7
93 | CNS(=O)(=O)c1cccc(CNc2cc(C(F)(F)F)ccn2)c1 | -6.85
94 | CC(C)CN1C(=O)CCC12CCC(NC(=O)NCc1cccnc1)CC2 (stereo not given) | -118
95 | O=C(C1CCCC1)N1C[C@@H](c2ccsc2)[C@@H]2CN(C3CCCC3)CC[C@@H]21 | 4.79
96 | COc1cccc(CC(=O)N2CC[C@@H]3[C@H](CC2)N(C)CCS3(=O)=O)c1 | 3.68
97 | CC(C)CN1CCc2[nH]nc(C(=O)N3CCCC3)c2C1 | -98.9
98 | Cc1cccc(CN2C(=O)CO[C@@H]3CN(Cc4cnn(C)c4)C[C@H]32)c1 | 1.1
99 | Cc1ccc(CN2CCc3onc(C(=O)NC(C)C)c3C2)o1 | 11.5
100 | Cc1nc(C)c2c(n1)CCN(Cc1nccn1C)CC2 | -122
101 | Cn1nccc1-c1nnn2c1COCC(CNCC1CC1)C2 (stereo not given) | -98.8
102 | O=C(C1CCC1)N1CCC2(CCN(Cc3cccc(F)c3)CC2)CC1 | -4.29
103 | CCc1ccc(CN2CCC3(CC2)CC(N2CCN(C)CC2)CO3)cc1 (stereo not given) | -2.88
104 | Cc1ccc(C(=O)N2CCn3cnc(COCC4CC4)c3C2)cn1 | 4.03
105 | Cc1ccc(CN2Cc3nccn3CC(Cn3cccn3)C2)s1 (stereo not given) | -101
106 | CC(C)CN1CC[C@@H]2[C@H](CC1)N(S(C)(=O)=O)CCS2(=O)=O | 2.05
107 | Cc1cccc(S(=O)(=O)N2C[C@@H]3C[C@H](C(=O)NCC(C)C)[C@H](C2)O3)c1 | 6.53
108 | C=C1C(C)(C)[C@@H]2CC[C@]1(C(=O)N1CCC(Cn3cc(CO)nn3)CC1)C2 | -6.01
109 | CC(C)NC(=O)NCC1(COc2cnccn2)C[C@@H](O)[C@@H](O)C1 (stereo not given in full) | -9.85
110 | c1ccc(CN2C[C@@H]3CC[C@H]2CN(Cc2nnc(C4CC4)o2)C3)cc1 | -22.4
